Assay results published in ChEMBL document CHEMBL1681688, “Design and evaluation of a 2-(2,3,6-trifluorophenyl)acetamide derivative as an agonist of the GPR119 receptor” (Bioorg Med Chem Lett, 2011).

Experiments:
[1] = Intrinsic clearance in human liver microsomes; format: ADME, Microsome
[2] = biological target: T1, Glucose-dependent insulinotropic receptor (Homo sapiens) (UniProt Q8TDV5); assay: Intrinsic activity against human GPR119 receptor expressed in HEK293 cells assessed as beta-lactamase production by cAMP response element assay; format: functional, cell-based
T1 sequence (whole entry): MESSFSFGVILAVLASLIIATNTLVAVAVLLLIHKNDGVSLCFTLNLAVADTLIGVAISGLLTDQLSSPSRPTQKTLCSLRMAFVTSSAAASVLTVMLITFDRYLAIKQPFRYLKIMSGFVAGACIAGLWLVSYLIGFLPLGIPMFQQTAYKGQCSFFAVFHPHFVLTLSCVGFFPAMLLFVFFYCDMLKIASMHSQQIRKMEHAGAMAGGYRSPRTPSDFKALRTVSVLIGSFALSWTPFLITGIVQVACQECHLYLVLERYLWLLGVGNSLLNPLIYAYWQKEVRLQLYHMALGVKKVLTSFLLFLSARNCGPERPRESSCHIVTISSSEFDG
Procedure, shortened: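 Human recombinant cell-based cAMP functional assay, read as intrinsic activity. The number of runs varies by compound, with SD reported where n >2.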

[3] = biological target: T2, Glucose-dependent insulinotropic receptor (Homo sapiens, UniProt Q8TDV5); assay: Agonist activity against human GPR119 receptor expressed in HEK293 cells assessed as beta-lactamase production by cAMP response element assay; format: functional, cell-based
T2 sequence (Q8TDV5 whole entry): T1 sequence (whole entry)

[4] = Lipophilicity, log D of the compound; format: physicochemical; conditions: octanol/water

| Compound | CLint scaled [1] [mL/min/kg] | Intrinsic activity [2] [%] | EC50 [3] [nM] | logD [4] |
| --- | --- | --- | --- | --- |
| CC(CNC(=O)Cc1ccccc1F)C1CCN(C(=O)OC(C)(C)C)CC1 (stereo not drawn) | > 300 | 97 | 808 |  |
| CC(CNC(=O)Cc1ccc(S(C)(=O)=O)cc1)C1CCN(C(=O)OC(C)(C)C)CC1 (stereo not drawn) | 136 | 47 | 884 |  |
| CC(CNC(=O)Cc1ccc(-n2cnnn2)cc1)C1CCN(C(=O)OC(C)(C)C)CC1 (stereo not drawn) | > 270 | 72 | 267 |  |
| CC(C)OC(=O)N1CCC(CCNC(=O)Cc2c(F)ccc(F)c2F)CC1 |  | 68 | 409 | 3.4 |
| CC(CNC(=O)Cc1cccc(F)c1)C1CCN(C(=O)OC(C)(C)C)CC1 (stereo not drawn) | > 300 | 102 | 340 |  |
| CC(CNC(=O)Cc1c(F)cccc1F)C1CCN(C(=O)OC(C)(C)C)CC1 (stereo not drawn) |  | 101 | 120 | 3.9 |
| CC(CNC(=O)Cc1cc(F)ccc1F)C1CCN(C(=O)OC(C)(C)C)CC1 (stereo not drawn) | > 300 | 104 | 78 |  |
| CC(CNC(=O)Cc1cccc(F)c1F)C1CCN(C(=O)OC(C)(C)C)CC1 (stereo not drawn) | > 300 | 107 | 75 |  |
| CC(CNC(=O)Cc1ccccc1)C1CCN(C(=O)OC(C)(C)C)CC1 (stereo not drawn) | 247 | 100 | 5980 |  |

More lines, now with the values ahead:

| CLint scaled [1] [mL/min/kg] | Intrinsic activity [2] [%] | EC50 [3] [nM] | logD [4] | Compound |
| --- | --- | --- | --- | --- |
| 42.4 | 107 | 80 | 3.4 | CC1(OC(=O)N2CCC([C@H](F)CNC(=O)Cc3c(F)ccc(F)c3F)CC2)CC1 |
| 205 | 88 | 32 | 4 | CC(C)OC(=O)N1CCC(C(C)CNC(=O)Cc2c(F)ccc(F)c2F)CC1 (stereo not drawn) |
| 187 | 97 | 236 | 3.9 | C[C@@H](CNC(=O)Cc1c(F)ccc(F)c1F)C1CCN(C(=O)OC2(C)CC2)CC1 |
| 63.8 | 100 | 1380 | 3.4 | CC1(OC(=O)N2CCC([C@@H](F)CNC(=O)Cc3c(F)ccc(F)c3F)CC2)CC1 |
| > 300 | 124 | 44 | 3.9 | C[C@H](CNC(=O)Cc1c(F)ccc(F)c1F)C1CCN(C(=O)OC2(C)CC2)CC1 |
|  | 111 | 868 | 3.5 | CC1(OC(=O)N2CCC(CCNC(=O)Cc3c(F)ccc(F)c3F)CC2)CC1 |
| 230 | 87 | 13 |  | CC(CNC(=O)Cc1c(F)ccc(F)c1F)C1CCN(C(=O)OC(C)(C)C)CC1 (stereo not drawn) |
